In ChEMBL document CHEMBL1799951, “FimH antagonists for the oral treatment of urinary tract infections: from design and synthesis to in vitro and in vivo evaluation” (J Med Chem, 2010):
Converted amounts (≈) assume the structure as drawn. The source made the active and inactive calls. The calls are words filed in the database; no cut-off is given here.

How the values were obtained:
[1] = Stability of the compound in simulated intestinal fluid assessed as compound remaining after 2 hrs by LC-MS analysis; assay type: physicochemical; details: read-out: Stability
Summary of the method: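 Simulated intestinal fluid (phosphate, NaOH, pancreatin, pH 6) at 37 °C, compound at 10 μM, 500 rpm. Samples at 0-120 min MeCN-quenched; LC-MS as % remaining versus initial.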

Liver [2] = assay: Metabolic stability of the compound in mouse liver microsomes assessed as degradation by carboxylesterase at 2 uM by LC-MS analysis in presence of CES inhibitor BNPP; assay type: ADME, Microsome
Summary of the method: (§1)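 Pooled male mouse liver microsomes (0.25 mg/mL) with 2 μM compound in 0.1 M TRIS pH 7.4 and 2 mM MgCl2 at 37 °C. Samples at 0, 1, 3, 6 and 15 min quenched in cold MeCN; LC-MS as % remaining. The inhibitor arm used microsomes pre-incubated 5 min with 1 mM BNPP.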

[3] = AUC (0 to 24 hrs) in plasma of urinary tract infection C3H/HeN mouse model at 50 mg/kg, po administered as single dose measured after 6 hrs by LC-MS analysis; assay type: ADME, organism-based; set-up: time < 24 hr, dose 50 mg/kg, route oral
Summary of the method: (§2)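 Female C3H/HeN mice (19-25 g) given a single 50 mg/kg oral dose by gavage. Compound dissolved in DMSO, then diluted in 1% Tween-80/PBS to a suspension. Blood and urine (10 μL) sampled at 6 min, 30 min, 1, 2, 4, 6, 8 and 24 h. Proteins precipitated with methanol, then LC-MS; for the prodrug, both ester and carboxylate metabolite measured; n=6.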

[4] = Thermodynamic solubility of the compound at pH 6.5 after 24 hrs by LC-MS analysis; assay type: physicochemical; details: buffer, read-out: Therm_solubility
Summary of the method: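 1 mg solid in 250 μL 50 mM phosphate pH 6.5, sonicated 15 min, shaken 2 h at 25 °C, left 24 h. pH measured, then filtered and diluted; concentration determined by LC-MS.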

[5] = Plasma protein binding in human by miniatured equilibrium dialysis method; assay type: ADME, cell-free; details: read-out: PPB (converted)
Summary of the method: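 Human plasma adjusted to pH 7.5 with analyte at 10 μM, dialysed against 0.1 M phosphate pH 7.5 (MWCO 12-14 K) for 5 h at 37 °C in triplicate. Compartments MeCN-precipitated and measured by LC-MS; fb = 1 − cbuffer/cplasma.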

[6] = target: Type 1 fimbrin D-mannose specific adhesin (Escherichia coli K-12) (UniProt P08191); assay: Ratio IC50 for compound to IC50 for n-heptyl R-D-mannopyranoside for His-tagged FimH expressed in Escherichia coli HM125
Sequence of Type 1 fimbrin D-mannose specific adhesin (Escherichia coli K-12) (P08191 whole entry): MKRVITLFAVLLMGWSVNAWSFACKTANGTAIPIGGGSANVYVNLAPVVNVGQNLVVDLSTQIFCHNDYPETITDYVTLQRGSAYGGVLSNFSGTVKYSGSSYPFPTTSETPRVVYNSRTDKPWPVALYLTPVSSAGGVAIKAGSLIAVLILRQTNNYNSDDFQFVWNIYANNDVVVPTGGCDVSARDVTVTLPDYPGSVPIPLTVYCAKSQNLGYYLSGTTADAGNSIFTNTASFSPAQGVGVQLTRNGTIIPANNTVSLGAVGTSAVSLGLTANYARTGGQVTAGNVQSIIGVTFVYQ
Summary of the method: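 FimH-CRD-Th-6His (10 μg/mL) coated overnight at 4 °C in 20 mM HEPES, 150 mM NaCl, 1 mM CaCl2, pH 7.4, then blocked with 3% BSA. 4-fold compound dilutions in 5% DMSO competed with streptavidin-peroxidase TM-PAA polymer for 3 h at 25 °C. ABTS read at 415 nm, duplicates. IC50 divided by the IC50 of the heptyl mannoside reference run on the same plate.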

[7] = Stability of the compound in simulated gastrointestinal fluid assessed as compound remaining after 2 hrs by LC-MS analysis; assay type: physicochemical; details: read-out: Stability
[8] = Apparent permeability across human Caco2 cells after 120 mins by HPLC analysis; assay type: ADME, cell-based; details: Caco-2
Summary of the method: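 Caco-2 cells at passage 60-65 seeded on Transwells and used on days 19-21 in DMEM without pyruvate/phenol red. Only monolayers with TEER >300 Ωcm2 before and after were kept. Apical dosing from 10 mM stock, shaken at 250 rpm. Basolateral samples at 5-120 min by HPLC; Papp = (dQ/dt)/(A·c0). Triplicates.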

[9] = Permeability of the compound assessed as membrane retention by PAMPA method; assay type: ADME
Summary of the method: (§3)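 PAMPA with GIT-0 lipid, donor analyte 50 μM at pH 5.0, 6.2 and 7.4 in quadruplicate, 16 h undisturbed incubation. Donor and acceptor quantified by UV and LC-MS.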

Plasma = assay: AUC (0 to 24 hrs) in plasma of urinary tract infection C3H/HeN mouse model assessed as Sodium3'-Chloro-4'-(alpha-D-mannopyranosyloxy)-biphenyl-4-carboxylate level at 50 mg/kg, po administered as single dose measured after 6 hrs by LC-MS analysis; assay type: ADME, organism-based; set-up: time < 24 hr, dose 50 mg/kg, route oral; details: in vivo; summary of the method: as §2
[10] = target: Type 1 fimbrin D-mannose specific adhesin (Escherichia coli K-12, UniProt P08191); assay: Competitive inhibition of His-tagged FimH carbohydrate recognizing domain expressed in Escherichia coli HM125 using ABTS-substrate after 3 hrs by […] assay
Sequence of Type 1 fimbrin D-mannose specific adhesin (P08191 whole entry, the tested form may be a part): as the sequence (P08191 whole entry) above
Summary of the method: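 FimH-CRD-Th-6His from E. coli HM125 coated at 10 μg/mL overnight at 4 °C and blocked with 3% BSA. 4-fold compound dilutions in HEPES buffer pH 7.4 (5% DMSO) plus streptavidin-peroxidase TM-PAA polymer, 3 h at 25 °C. ABTS developed 4 min and read at 415 nm. Duplicates; heptyl mannoside reference on each plate.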

[11] = AUC (0 to 24 hrs) in urine of urinary tract infection C3H/HeN mouse model assessed as Sodium3'-Chloro-4'-(alpha-D-mannopyranosyloxy)-biphenyl-4-carboxylate level at 50 mg/kg, po administered as single dose measured after 6 hrs by LC-MS analysis; assay type: ADME, organism-based; set-up: time < 24 hr, dose 50 mg/kg, route oral; details: in vivo; summary of the method: as §2
[12] = Lipophilicity, log D at pH 7.4 by miniatured shake flask method; assay type: physicochemical; details: buffer
Summary of the method: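 Octanol-saturated 0.1 M phosphate pH 7.4 containing analyte at 1 μM, overlaid with octanol at two volume ratios, three wells each. Shaken 2 h at 25 °C, then centrifuged; aqueous phase measured by LC-MS. log D computed from depletion. Accepted when the ratio means agree within 0.1.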

[13] = AUC (0 to 24 hrs) in urine of urinary tract infection C3H/HeN mouse model at 50 mg/kg, po administered as single dose measured after 6 hrs by LC-MS analysis; assay type: ADME, organism-based; set-up: time < 24 hr, dose 50 mg/kg, route oral
Summary of the method: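 Female C3H/HeN mice (19-25 g) gavaged once at 50 mg/kg. Compound dissolved in DMSO and diluted in 1% Tween-80/PBS as a suspension, or given in 200 μL PBS. Blood and urine sampled at 6 min to 24 h, methanol-precipitated, and analysed by LC-MS. For the prodrug, both parent and carboxylate metabolite were measured.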

Liver [14] = assay: Metabolic stability of the compound in mouse liver microsomes assessed as degradation by carboxylesterase at 2 uM by LC-MS analysis; assay type: ADME, Microsome; summary of the method: as §1
[15] = Dissociation constant, pKa of the compound by NMR spectrometric analysis; assay type: physicochemical
Escherichia coli [16] = assay: Antibacterial activity against Escherichia coli […] infected in urinary tract infection C3H/HeN mouse model assessed as log reduction in bacterial CFU in urine of mouse at 50 mg/kg, iv administered as single dose 1 hr before infection and measured after 3 hrs post infection; assay type: functional
Summary of the method: (§4)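 Female C3H/HeN mice dosed iv into the tail vein in 100 μL PBS, then infected transurethrally under isoflurane with 50 μL UPEC UTI89 (~10^9–10^10 CFU/mL; LB 24 h static 37 °C, PBS-washed). Six mice per group, killed 3 h post-inoculation. Urine, bladder and kidneys plated on EMB agar. Log CFU reduction taken against the 3 h untreated control baseline; Mann-Whitney test.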

[17] = Cmax in plasma of urinary tract infection C3H/HeN mouse model at 50 mg/kg, iv administered as single dose measured after 6 hrs by LC-MS analysis; assay type: ADME, organism-based; set-up: dose 50 mg/kg, route intravenous
Summary of the method: (§5)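 Female C3H/HeN mice (19-25 g) dosed once iv at 50 mg/kg in 100 μL PBS via tail vein. Blood and urine (10 μL) sampled at 6 min, 30 min, 1, 2, 4, 6, 8 and 24 h. Proteins precipitated with methanol, centrifuged, and supernatant quantified by LC-MS.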

[18] = target: T1, CD209 antigen (Homo sapiens) (UniProt Q9NNX6); assay: Binding affinity to Fc-IgG-tagged DC-SIGN carbohydrate recognizing domain at 1 mM
T1 sequence (whole entry): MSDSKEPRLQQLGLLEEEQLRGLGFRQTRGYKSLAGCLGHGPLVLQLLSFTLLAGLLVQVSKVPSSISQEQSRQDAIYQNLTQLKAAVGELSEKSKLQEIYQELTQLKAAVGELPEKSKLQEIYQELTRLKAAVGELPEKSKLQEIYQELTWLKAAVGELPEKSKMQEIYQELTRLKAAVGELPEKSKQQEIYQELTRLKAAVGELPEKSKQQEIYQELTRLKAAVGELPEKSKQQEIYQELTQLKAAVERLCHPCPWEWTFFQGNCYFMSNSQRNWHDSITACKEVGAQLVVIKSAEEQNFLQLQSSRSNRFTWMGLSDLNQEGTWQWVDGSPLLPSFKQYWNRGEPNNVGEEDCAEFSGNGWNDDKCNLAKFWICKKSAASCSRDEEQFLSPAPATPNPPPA
Summary of the method: (§6)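 FimH-CRD (10 μg/mL), DC-SIGN-CRD-Fc (2.5 μg/mL) or MBP (10 μg/mL) coated overnight at 4 °C in 20 mM HEPES pH 7.4, 150 mM NaCl, 10 mM CaCl2. Competition against streptavidin-peroxidase TM-PAA polymer as in the FimH ELISA, test compounds at 1 mM. D-mannose at 50 mM as positive control.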

Escherichia coli [19] = assay: Antibacterial activity against Escherichia coli […] infected in urinary tract infection C3H/HeN mouse model assessed as reduction in bacterial count in kidney of mouse at 50 mg/kg, iv administered as single dose 1 hr before infection and measured after 3 hrs post infection
[20] = AUC (0 to 24 hrs) in urine of urinary tract infection C3H/HeN mouse model at 50 mg/kg, iv administered as single dose measured after 6 hrs by LC-MS analysis; assay type: ADME, organism-based; set-up: time < 24 hr, dose 50 mg/kg, route intravenous; summary of the method: as §5
Escherichia coli [21] = assay: Antibacterial activity against Escherichia coli […] infected in urinary tract infection C3H/HeN mouse model assessed as log reduction in bacterial count in kidney of mouse at 50 mg/kg, iv administered as single dose 1 hr before infection and measured after 3 hrs post infection; assay type: functional, organism-based; set-up: dose 50 mg/kg
Summary of the method: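 Female C3H/HeN mice given antagonist iv (100 μL PBS, tail vein) or po as suspension, then infected. Infection: isoflurane anaesthesia, bladder emptied, 50 μL UTI89 at about 10^9-10^10 CFU/mL via transurethral catheter. Six mice per group, killed 3 h post-inoculation. Kidneys plated on EMB agar. Reduction taken against the 3 h untreated control mean; Mann-Whitney test.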

[22] = Plasma protein binding […] by LC-MS analysis; assay type: ADME, cell-free; details: read-out: PPB (converted)
[23] = Permeability coefficient, log Pe of the compound by PAMPA method; assay type: ADME; summary of the method: as §3
Liver [24] = assay: Metabolic stability of the compound in mouse liver microsomes assessed as Cyp 450-mediated degradation at 2 uM after 30 mins by LC-MS analysis in presence of NADPH; details: 0.5 h
[25] = target: Mannose-binding protein C (Homo sapiens) (UniProt P11226); assay: Binding affinity to MBP at 1 mM; summary of the method: as §6
Sequence of Mannose-binding protein C (Homo sapiens) (P11226 whole entry): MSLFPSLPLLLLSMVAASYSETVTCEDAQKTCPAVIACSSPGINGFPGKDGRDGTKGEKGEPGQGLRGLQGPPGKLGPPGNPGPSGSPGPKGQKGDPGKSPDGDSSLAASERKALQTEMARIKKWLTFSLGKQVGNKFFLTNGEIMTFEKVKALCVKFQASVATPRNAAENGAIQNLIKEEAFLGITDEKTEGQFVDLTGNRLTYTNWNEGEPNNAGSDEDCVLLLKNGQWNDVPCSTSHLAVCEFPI

[26] = Cmax in urine of urinary tract infection C3H/HeN mouse model at 50 mg/kg, iv administered as single dose measured after 6 hrs by LC-MS analysis; assay type: ADME, organism-based; set-up: dose 50 mg/kg, route intravenous; summary of the method: as §5
[27] = AUC (0 to 24 hrs) in plasma of urinary tract infection C3H/HeN mouse model at 50 mg/kg, iv administered as single dose measured after 6 hrs by LC-MS analysis; assay type: ADME, organism-based; set-up: time < 24 hr, dose 50 mg/kg, route intravenous; summary of the method: as §5
Escherichia coli [28] = assay: Antibacterial activity against Escherichia coli […] infected in urinary tract infection C3H/HeN mouse model assessed as log reduction in bacterial CFU in bladder of mouse at 50 mg/kg, iv administered as single dose 1 hr before infection and measured after 3 hrs post infection; assay type: functional; summary of the method: as §4

COC(=O)c1ccc(-c2ccc(O[C@H]3O[C@H](CO)[C@@H](O)[C@H](O)[C@@H]3O)c(Cl)c2)cc1
remaining at 2 h [1]: 80%
Stability (Liver [2]): Stable
AUC(0-t) at 24 h [3]: 1020 ng·h/mL
solubility thermodynamic at 24 h [4]: 11.9 µg/mL (≈ 28 µM)
fraction unbound [5]: 0.06
Ratio IC50 [6]: 0.06
remaining at 2 h [7]: 80%
Papp at 2 h [8]: 2.05 ×10⁻⁶ cm/s
permeability [9]: 41%
AUC (Plasma): 2100 ng·h/mL
IC50 [10]: 4.8 nM
AUC [11]: 21690 ng·h/mL
logD [12]: 2.32
AUC(0-t) at 24 h [13]: 1890 ng·h/mL
Stability (Liver [14]): Unstable

O=C([O-])c1ccc(-c2ccc(O[C@H]3O[C@H](CO)[C@@H](O)[C@H](O)[C@@H]3O)cc2)cc1.[Na+]
pKa [15]: 3.88
FC (Escherichia coli [16]): >2
Cmax [17]: 34.4 µg/mL
solubility thermodynamic at 24 h [4]: > 3000 µg/mL
fraction unbound [5]: 0.27
Activity [18]: inactive
Ratio IC50 [6]: 0.15
Activity (Escherichia coli [19]): Active
AUC(0-t) at 24 h [20]: 140000 ng·h/mL
Activity (Escherichia coli [21]): Active
fraction unbound [22]: 0.27
permeability [23]: impermeable
IC50 [10]: 17.1 nM
Stability (Liver [24]): Stable
Activity [25]: inactive
Cmax [26]: 510 µg/mL
AUC(0-t) at 24 h [27]: 19300 ng·h/mL
FC (Escherichia coli [28]): 4.5
